Each structure is given as a SMILES string. Calls of active or inactive are those of the source. The rule behind the calls is not given here. Bounds are passed on as bounds.

These results are taken from ChEMBL document CHEMBL5357082, “Identification and Optimization of Small Molecule Pyrazolopyrimidine TLR7 Agonists for Applications in Immuno-oncology” (ACS Med Chem Lett, 2024).

Data set [1] addresses T1, Toll-like receptor 7 (Mus musculus, UniProt P58681).
T1 sequence (P58681 whole entry): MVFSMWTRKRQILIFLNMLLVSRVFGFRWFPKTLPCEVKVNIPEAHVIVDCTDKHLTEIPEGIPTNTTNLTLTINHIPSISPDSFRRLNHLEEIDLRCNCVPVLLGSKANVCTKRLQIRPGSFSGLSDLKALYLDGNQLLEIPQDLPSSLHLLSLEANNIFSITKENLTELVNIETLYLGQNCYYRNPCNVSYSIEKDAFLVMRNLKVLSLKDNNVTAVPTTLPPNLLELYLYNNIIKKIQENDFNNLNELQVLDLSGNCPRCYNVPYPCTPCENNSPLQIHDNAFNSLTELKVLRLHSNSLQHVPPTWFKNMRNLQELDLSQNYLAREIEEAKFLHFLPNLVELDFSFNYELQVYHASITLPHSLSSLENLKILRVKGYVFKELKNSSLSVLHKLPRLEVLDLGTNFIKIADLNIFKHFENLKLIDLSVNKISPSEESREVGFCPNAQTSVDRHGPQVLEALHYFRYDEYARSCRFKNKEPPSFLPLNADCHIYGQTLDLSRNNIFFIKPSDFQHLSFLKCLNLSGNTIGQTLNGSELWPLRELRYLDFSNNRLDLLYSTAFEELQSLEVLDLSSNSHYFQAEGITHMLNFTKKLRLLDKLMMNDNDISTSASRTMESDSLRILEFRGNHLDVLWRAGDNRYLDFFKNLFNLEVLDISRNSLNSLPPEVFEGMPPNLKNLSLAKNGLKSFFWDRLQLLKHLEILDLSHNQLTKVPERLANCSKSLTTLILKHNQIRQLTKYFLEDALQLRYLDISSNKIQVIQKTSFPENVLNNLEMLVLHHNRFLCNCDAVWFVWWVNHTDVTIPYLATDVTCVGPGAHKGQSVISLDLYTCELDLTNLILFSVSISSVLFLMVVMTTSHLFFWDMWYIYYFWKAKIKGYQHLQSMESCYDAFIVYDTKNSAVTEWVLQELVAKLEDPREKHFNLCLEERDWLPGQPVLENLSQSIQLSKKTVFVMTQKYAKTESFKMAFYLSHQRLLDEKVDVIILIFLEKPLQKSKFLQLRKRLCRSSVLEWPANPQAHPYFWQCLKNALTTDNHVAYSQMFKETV
The experiment in a line: Agonist activity at mouse TLR7.

The nature of data set [2]: Metabolic stability in human liver microsomes assessed as compound remaining at 0.5 uM incubated for 10 mins in presence of NADPH by UV absorbance based assay. It counts as ADME, Microsome. As to conditions: read-out: Stability.
Data set [3] can be described thus: Metabolic stability in mouse liver microsomes assessed as compound remaining at 0.5 uM incubated for 10 mins in presence of NADPH by UV absorbance based assay. It is filed as ADME, Microsome. Particulars: read-out: Stability.
Data set [4] in a line: Drug concentration in nontumor bearing Balb/C mouse at 0.5 mg/kg measured after 5 mins. It counts as ADME, organism-based. As to conditions: in vivo, read-out: Drug uptake.
The test system of data set [5] is Mus musculus. The data set is described as follows: Immunostimulatory activity in nontumor bearing Balb/C mouse assessed as increase in IFNalpha production in serum at 0.5 to 1 mg/kg, iv measured after 2 hrs by ELISA. Particulars: dose 0.5-1 mg/kg. It counts as functional, organism-based. Summed up:
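Nontumor-bearing female Balb/C mice received a single 1 mg/kg dose. Serum IFNα was measured 2 h after administration, with N = 9 mice per group.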

Data set [6] in a line: AUClast in nontumor bearing Balb/C mouse at 0.5 mg/kg. It is filed as ADME, organism-based. Details: dose 0.5 mg/kg. As to conditions: in vivo.
The nature of data set [7]: Half life in nontumor bearing Balb/C mouse at 0.5 mg/kg. It counts as ADME, organism-based. As to conditions: in vivo.
A short description of data set [8]: Clearance in nontumor bearing Balb/C mouse at 0.5 mg/kg. It counts as ADME, organism-based. As to conditions: in vivo.
For data set [9], the system named is CT26. The experiment in a line: Antitumor activity against syngeneic mouse CT26 cells implanted in Balb/cAnNHsd mouse assessed as complete tumor regression with no relapse at 2.5 mg/kg, ip administered once a week for 4 weeks in presence of aPD1 antibody and measured twice weekly by digital caliper analysis. It is filed as functional, organism-based. Summed up:
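Syngeneic CT-26 tumors in mice. The TLR7 agonist was given at 0.5 or 2.5 mg/kg weekly for 4 doses (QWx4). It was combined with anti-PD1 antibody at 10 mg/kg IP, every 4 days for 7 doses (Q4Dx7). Tumor growth was followed, including 27 days after compound dosing stopped.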

Data set [10] has as its target T2, Cytochrome P450 1A2 (Homo sapiens, UniProt P05177).
T2 sequence (P05177 whole entry): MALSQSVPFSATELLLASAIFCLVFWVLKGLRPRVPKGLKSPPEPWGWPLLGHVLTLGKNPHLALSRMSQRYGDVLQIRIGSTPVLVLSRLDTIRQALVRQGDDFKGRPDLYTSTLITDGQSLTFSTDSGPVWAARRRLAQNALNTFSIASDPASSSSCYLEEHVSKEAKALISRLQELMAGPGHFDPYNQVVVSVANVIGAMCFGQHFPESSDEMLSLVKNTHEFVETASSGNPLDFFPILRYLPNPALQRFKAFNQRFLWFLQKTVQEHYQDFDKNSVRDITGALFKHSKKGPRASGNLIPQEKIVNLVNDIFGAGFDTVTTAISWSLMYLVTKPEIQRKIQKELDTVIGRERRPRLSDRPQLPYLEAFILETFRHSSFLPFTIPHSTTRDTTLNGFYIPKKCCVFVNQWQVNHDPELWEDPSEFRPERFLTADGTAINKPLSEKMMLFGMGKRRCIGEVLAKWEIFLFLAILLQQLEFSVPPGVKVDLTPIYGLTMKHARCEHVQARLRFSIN
The experiment in a line: Inhibition of CYP1A2 (unknown origin). It counts as ADME.

The target of data set [11] is Cytochrome P450 2C19 (Homo sapiens, UniProt P33261). The experiment in a line: Inhibition of CYP2C19 (unknown origin). It is filed as ADME.
For data set [12], the target named is Cytochrome P450 2D6 (Homo sapiens, UniProt P10635). The experiment in a line: Inhibition of CYP2D6 (unknown origin). It counts as ADME.
The target in data set [13] is T3, Cytochrome P450 2C8 (Homo sapiens, UniProt P10632).
T3 sequence (P10632 whole entry): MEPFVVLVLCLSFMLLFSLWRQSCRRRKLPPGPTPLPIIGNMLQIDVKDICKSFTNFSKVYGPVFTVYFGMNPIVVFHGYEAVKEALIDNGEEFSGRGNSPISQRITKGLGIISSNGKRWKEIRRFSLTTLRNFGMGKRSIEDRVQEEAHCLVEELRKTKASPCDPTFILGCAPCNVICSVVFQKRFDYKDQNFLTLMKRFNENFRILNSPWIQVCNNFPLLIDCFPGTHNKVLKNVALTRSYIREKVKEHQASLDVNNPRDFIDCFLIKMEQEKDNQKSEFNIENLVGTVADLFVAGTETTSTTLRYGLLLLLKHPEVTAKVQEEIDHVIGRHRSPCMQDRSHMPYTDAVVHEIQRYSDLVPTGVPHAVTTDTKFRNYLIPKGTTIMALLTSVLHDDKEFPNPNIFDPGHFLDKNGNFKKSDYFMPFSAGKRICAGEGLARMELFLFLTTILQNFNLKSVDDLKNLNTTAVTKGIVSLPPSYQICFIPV
The experiment in a line: Inhibition of CYP2C8 (unknown origin). It counts as ADME.

In data set [14] the target is Cytochrome P450 3A4 (Homo sapiens, UniProt P08684). The experiment in a line: Inhibition of CYP3A4 (unknown origin) using BFC as substrate preincubated with compound followed by substrate addition at 30 mins. It is filed as ADME.
Sequence of Cytochrome P450 3A4 (P08684 whole entry): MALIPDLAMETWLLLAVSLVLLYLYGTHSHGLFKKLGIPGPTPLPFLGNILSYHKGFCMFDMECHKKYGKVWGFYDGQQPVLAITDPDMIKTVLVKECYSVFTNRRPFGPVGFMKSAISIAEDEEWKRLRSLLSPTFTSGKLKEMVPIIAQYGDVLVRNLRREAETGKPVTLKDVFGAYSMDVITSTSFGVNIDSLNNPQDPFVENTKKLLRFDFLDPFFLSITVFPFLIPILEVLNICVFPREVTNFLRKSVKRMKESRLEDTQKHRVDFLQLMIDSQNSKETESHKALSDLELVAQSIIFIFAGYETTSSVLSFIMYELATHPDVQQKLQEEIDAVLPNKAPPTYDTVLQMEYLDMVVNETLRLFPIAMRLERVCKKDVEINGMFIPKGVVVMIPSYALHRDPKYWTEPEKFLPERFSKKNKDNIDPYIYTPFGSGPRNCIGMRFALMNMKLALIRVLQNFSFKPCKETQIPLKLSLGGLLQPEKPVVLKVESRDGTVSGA

Sequence of Cytochrome P450 2D6 (P10635 whole entry): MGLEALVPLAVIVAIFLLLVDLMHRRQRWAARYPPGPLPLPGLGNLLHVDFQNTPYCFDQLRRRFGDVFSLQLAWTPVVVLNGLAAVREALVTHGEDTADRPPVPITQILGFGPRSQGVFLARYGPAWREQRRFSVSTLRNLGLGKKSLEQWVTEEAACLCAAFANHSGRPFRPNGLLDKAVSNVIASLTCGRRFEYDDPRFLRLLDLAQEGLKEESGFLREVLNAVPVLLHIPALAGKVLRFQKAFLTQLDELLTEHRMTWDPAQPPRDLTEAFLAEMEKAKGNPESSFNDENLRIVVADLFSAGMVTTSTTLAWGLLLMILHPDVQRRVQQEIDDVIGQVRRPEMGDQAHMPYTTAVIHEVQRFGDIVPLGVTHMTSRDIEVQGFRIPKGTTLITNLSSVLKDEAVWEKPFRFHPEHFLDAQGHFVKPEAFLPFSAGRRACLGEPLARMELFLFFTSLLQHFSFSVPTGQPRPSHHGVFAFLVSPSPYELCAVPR
Sequence of Cytochrome P450 2C19 (P33261 whole entry): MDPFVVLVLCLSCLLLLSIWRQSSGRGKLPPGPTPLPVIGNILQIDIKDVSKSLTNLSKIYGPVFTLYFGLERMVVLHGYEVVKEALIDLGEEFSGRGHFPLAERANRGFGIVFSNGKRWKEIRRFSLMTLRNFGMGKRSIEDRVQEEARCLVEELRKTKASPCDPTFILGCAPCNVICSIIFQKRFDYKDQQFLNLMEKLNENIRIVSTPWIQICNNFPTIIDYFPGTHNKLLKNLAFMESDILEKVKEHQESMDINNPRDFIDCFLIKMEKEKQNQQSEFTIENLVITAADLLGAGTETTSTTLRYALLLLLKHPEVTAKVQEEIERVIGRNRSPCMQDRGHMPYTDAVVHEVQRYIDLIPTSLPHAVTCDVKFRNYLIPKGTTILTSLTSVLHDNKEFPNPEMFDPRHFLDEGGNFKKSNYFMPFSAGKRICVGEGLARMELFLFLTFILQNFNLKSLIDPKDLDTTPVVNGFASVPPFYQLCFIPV

As for `CCC[C@@H](CCO)Nc1nc(N)nc2cnn(Cc3ncc(C4CCN(C5CCOCC5)CC4)cc3OC)c12`, in [1], the EC50 was determined as 0.027 µM. The remaining at 10 min, 0.5 µM amounted to 86% in data set [2] and 100% in [3]. Moreover, the concentration at 5 min in [4] turned out to be 266 nM. For the same molecule, the result in data set [5] and in data set [9] was Active. In [6], this molecule returned an AUC(0-t) of 0.655 µM·h. This molecule also showed a half-life in data set [7] of 6.9 h. The molecule also yielded a clearance in data set [8] of 22 mL/min/kg. The IC50 in data set [10], in data set [11], in data set [12], in [13] and in data set [14] was above 20 µM in each case.
